ChEMBL document CHEMBL2331367, “Alkaloids from Microcos paniculata with cytotoxic and nicotinic receptor antagonistic activities” (J Nat Prod, 2013)
Active and inactive are the calls of the source. The rule behind the calls is not given here.

Experiments:
[1] = target: Neuronal acetylcholine receptor; alpha4/beta2 (Homo sapiens) (UniProt P17787+P43681); assay: Antagonist activity at human recombinant alpha4beta2 nAChR expressed in human HEKtsA201 cells assessed as inhibition of epibatidine-stimulated calcium accumulation at 10 uM pretreated and cotreated with epibatidine by fluorescence plate reader analysis; assay type: cell-based
Outline: (§1)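 HEKtsA201 cells stably expressing human α3β4 or α4β2 nAChR, plated 2.0–2.3×10^5/well on poly-L-ornithine 24 h before assay; loaded with Calcium 5 NW dye in HEPES-buffered Krebs, 1 h room temperature. Compound (10 μM) added at 20 s, then 1 μM epibatidine at 60 s while compound remained. Fluorescence (ex 485/em 525 nm) recorded 120 s; net response expressed as % of epibatidine control; triplicates.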

[2] = target: Neuronal acetylcholine receptor; alpha3/beta4 (Homo sapiens) (UniProt P30926+P32297); assay: Antagonist activity at human recombinant alpha3beta4 nAChR expressed in human HEKtsA201 cells assessed as inhibition of epibatidine-stimulated calcium accumulation at 10 uM pretreated and cotreated with epibatidine by fluorescence plate reader analysis; assay type: cell-based; outline: as §1
HT-29 = assay: Cytotoxicity against human HT-29 cells assessed as inhibition of cell proliferation after 3 days by SRB assay; assay type: functional, cell-based; conditions: HT-29, 72 h
[3] = Cytotoxicity against human CCD-112CoN cells assessed as inhibition of cell proliferation after 3 days by SRB assay; assay type: cell-based; conditions: 72 h
Outline: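 CCD-112CoN normal human colon cells grown in MEME with 10% FBS, pyruvate, non-essential amino acids, 37 °C 5% CO2; used ~70% confluent, 7,600 cells/well. Serial dilutions added in triplicate (10% DMSO vehicle), incubated 3 days; cells TCA-fixed, stained with 0.4% sulforhodamine B, dye solubilized in 10 mM Tris, absorbance 515 nm; IC50 by non-linear regression.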

[4] = Selectivity ratio of IC50 for human CCD-112CoN cells to IC50 for human HT29 cells; assay type: ADME, cell-based, HT-29; conditions: CCD-112CoN cells and HT29 cells, read-out: Ratio IC50

SMILES | inhibition [1] | inhibition [2] | IC50 (HT-29) | IC50 [3] | selectivity ratio [4]
COc1ccc(CCNC(=O)/C=C/c2ccc(O)c(O)c2)cc1 | 21.8% | 14% | > 10 µM |  | 
CCCC/C=C/C=C/C=C/[C@@H]1CC[C@@H](OC(C)=O)[C@H](C)N1C | 44.1% |  | > 10 µM |  | 
CCCC/C=C/C=C/C=C/[C@@H]1CC[C@@H](O)[C@H](C)N1 | 59% | 53% |  |  | 
CNC1(C)C2CCC(C2)C1(C)C (centres undefined) | 91.8% | 88.3% |  |  | 
COc1cc2c3cc1Oc1cc(ccc1O)C[C@@H]1c4c(cc(OC)c(O)c4Oc4ccc(cc4)C[C@@H]3N(C)CC2)CC[N+]1(C)C | 61% | 54% |  |  | 
O=C(OCC1CCCN(CCCc2ccccc2)C1)c1ccccc1-c1ccccc1 (centres undefined) | 39% | inactive |  |  | 
O=C1c2ccccc2-c2c3c(cc4ccnc1c24)OCO3 [LIRIODENINE] | 13.3% | 19.3% | > 10 µM |  | 
CCCC/C=C/C=C/C=C/[C@@H]1CC[C@@H](O)[C@H](C)N1C [MICROGREWIAPINE A] | 74% | 58.2% | 6.8 µM | 30.4 µM | 4
CCCC/C=C/C=C/C=C/[C@@H]1CC[C@@H](O)[C@H](C)[N+]1(C)[O-] (some centres undefined) [MICROGREWIAPINE B] | 79.3% | 82.7% | > 10 µM |  | 
CCCC/C=C/C=C/C=C/[C@@H]1CC[C@H](O)[C@H](C)[N+]1(C)[O-] (some centres undefined) [MICROGREWIAPINE C] | 67.3% | 82.8% | > 10 µM |  | 
CC(=O)O[C@H]1C(=O)[C@@]2(C)[C@H]([C@H](OC(=O)c3ccccc3)[C@]3(O)C[C@H](OC(=O)[C@H](O)[C@@H](NC(=O)c4ccccc4)c4ccccc4)C(C)=C1C3(C)C)[C@]1(OC(C)=O)CO[C@@H]1C[C@@H]2O [PACLITAXEL] |  |  | 0.001 µM | 23 µM | 
